Measured values: ChEMBL document CHEMBL1127440, “Structure-affinity relationship studies on 5-HT1A receptor ligands. 2. Heterobicyclic phenylpiperazines with N4-aralkyl substituents” (J Med Chem, 1994)

Biological target: T1, 5-hydroxytryptamine receptor 1A (Rattus norvegicus, UniProt P19327)
T1 sequence (P19327 whole entry): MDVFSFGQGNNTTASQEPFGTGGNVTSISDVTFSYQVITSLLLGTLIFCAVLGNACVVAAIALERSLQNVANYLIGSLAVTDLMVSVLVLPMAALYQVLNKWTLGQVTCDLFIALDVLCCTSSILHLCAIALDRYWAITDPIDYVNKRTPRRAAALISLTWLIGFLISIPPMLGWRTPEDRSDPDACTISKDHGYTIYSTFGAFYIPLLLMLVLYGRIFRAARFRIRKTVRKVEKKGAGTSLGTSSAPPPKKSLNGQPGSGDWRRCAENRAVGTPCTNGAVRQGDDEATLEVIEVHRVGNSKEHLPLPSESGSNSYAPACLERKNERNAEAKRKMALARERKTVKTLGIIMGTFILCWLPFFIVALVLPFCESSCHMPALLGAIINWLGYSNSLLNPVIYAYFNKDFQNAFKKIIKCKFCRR
Assay: Binding affinity to displace [3H]2-(di-N-propylamino)-8-hydroxy-tetralin from 5-hydroxytryptamine 1A (5-HT1A) receptor in rat frontal cortex homogenates
Format: tissue-based
Procedure, shortened: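 Rat frontal cortex homogenate; [3H]-8-OH-DPAT displaced from specific 5-HT1A sites. Each compound was tested at four to six concentrations in triplicate per assay. Three to six independent assays were run per compound. Ki ± SEM (nM) reported.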

Row | Compound | Ki [nM]
1 | O=C(NCCN1CCN(c2cccc3c2OCCO3)CC1)C1CCCCC1 | 0.44
2 | c1ccc(OCCN2CCN(c3cccc4ccoc34)CC2)cc1 | 0.46
3 | O=C(CCCN1CCN(c2cccc3c2OCCO3)CC1)c1ccc(F)cc1 | 1.4
4 | O=C(NCCN1CCN(c2cccc3ccoc23)CC1)c1ccc(F)cc1 | 0.15
5 | c1ccc(CCCCN2CCN(c3cccc4c3OCCO4)CC2)cc1 | 0.32
6 | O=C(CCCN1CCN(c2cccc3c2OCCO3)CC1)c1ccccc1 | 0.67
7 | O=C(NCCN1CCN(c2cccc3c2OCCO3)CC1)c1ccc(F)cc1 | 0.3
8 | O=C(CCCN1CCN(c2cccc3ccoc23)CC1)c1ccc(F)cc1 | 1
9 | c1ccc(OCCCN2CCN(c3cccc4ccoc34)CC2)cc1 | 0.85
10 | O=C(NCCN1CCN(c2cccc3ccoc23)CC1)C1CCCCC1 | 0.2
11 | c1ccc(OCCCN2CCN(c3cccc4c3OCCO4)CC2)cc1 | 0.95
12 | c1ccc(CN2CCN(c3cccc4ccoc34)CC2)cc1 | 22
13 | c1ccc2c(c1)OCC(CN1CCN(c3cccc4c3OCCO4)CC1)O2 (stereo not drawn) | 4
14 | c1ccc2c(c1)OCC(CN1CCN(c3cccc4ccoc34)CC1)O2 (stereo not drawn) | 5.8
15 | c1ccc(OCCN2CCN(c3cccc4c3OCCO4)CC2)cc1 | 0.73
16 | c1ccc(CCN2CCN(c3cccc4ccoc34)CC2)cc1 | 0.37
17 | c1ccc(CCN2CCN(c3cccc4c3OCCO4)CC2)cc1 | 0.47
18 | c1ccc(CN2CCN(c3cccc4c3OCCO4)CC2)cc1 | 28
